# High-throughput results from PubChem.
# Sampled rows, rich in hits. Any-hit rate of the full collection: about 12%.
# WT yeast gro inh – growth inhibition of WT yeast, mitochondrial fusion screen | inhibition, % at 10 µM | AID 1362 | hit rate 2.1% among 190,000 | mitochondrial fusion phenotypic screen, WT strain; in the data active means inhibition above about 58%; tested in S. cerevisiae
# KCC2 mod – modulates chloride dependent transport by human KCC2. Q9H2X9. AID 1456. B-score of Tl+ flux slope (higher = more flux/activation; lower = inhibition) at 10 µM. KCC2 cells, thallium flux FluoZin-2 fluorescence. hit rate 2.2% among 190,000;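 active means thallium flux slope and its plate-corrected score both differing from the plate sample mean at a set confidence after two filtering rounds, in either direction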;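 further: slope of fluorescence scaled to starting intensity during 10 to 20 s after thallium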
# Diaphorase inh – inhibits diaphorase or chemically oxidizes, flagging diaphorase assay artifacts | diaphorase resazurin-to-resorufin fluorescence, NADH, 16 min; bacterial (C. kluyveri) enzyme, not human | inhibition, % at 20 µM | hit rate 0.69% among 190,000 | AID 1217;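 active means primary screen inhibition at 20 µM above a set limit, cut at about 50% in these data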;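 further: plate controls were DMSO with full reaction for no effect and wells lacking NADH for full effect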
#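 Test system: Clostridium kluyveri diaphorase enzyme / Quantity: diaphorase at 0.14 U/mL in enzyme working solution / Incubation: 16-min room-temperature incubation before reading / Benchmarks: NADH-free wells as positive control, DMSO-only neutral wells / Signal: resorufin fluorescence 544/590 nm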
# Diaphorase act – activates diaphorase or chemically reduces, flagging diaphorase assay artifacts | Diaphorase/resazurin coupled assay, resorufin fluorescence, 16 min; hits give high values; 1 = vehicle wells, 0 = NADH-free wells | activation factor at 20 µM | hit rate 0.005% among 190,000;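 active means diaphorase activity raised at least twofold by the compound at 20 µM; inactive means activation factor below 2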
#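 Test system: Clostridium kluyveri diaphorase, purified enzyme; input: enzyme 0.07 U/mL final; buffer or medium: 50 mM HEPES pH 7.4 with 4.542 mM MgCl2, 0.005% Tween 20; also added: 0.114 mM NADH and 0.1 mM resazurin, final amounts; schedule: 16 min enzyme reaction, ambient temperature; technique: fluorescence of resorufin, 544 nm excitation, 590 nm emission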
# L major viab – Leishmania major promastigote growth inhibition | Leishmania major promastigotes, resazurin fluorescence viability | inhibition, % at 10 µM | hit rate 9% among 200,000 | AID 1063; in the data active means inhibition above about 50%;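 further: promastigotes grown with compound for 44 hours at 28 °C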
# ROMK primary – human ROMK K+ channel modulation, primary screen; P48048; Tet-inducible ROMK, thallium flux fluorescence; actives lie on both sides; B-score at 10 µM; hit rate 2% among 130,000;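 active means signal ratio slope over the read window, or its plate-corrected B-score, at least 3 SD from the plate mean, either direction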;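 further: B-score of the F/F0 ratio slope over 7 to 12 s after thallium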
# Starred values were filed as active, the others as inactive; nt = no result given.
SMILES,WT yeast gro inh,KCC2 mod,Diaphorase inh,Diaphorase act,L major viab,ROMK primary
CCOC(=O)c1c(NC(NC(C)=O)C(Cl)(Cl)Cl)sc2c1CCCC2 (configuration not stated),67*,-0.1,24,0.8,26,0.19
COc1ccc(-c2cc(C(F)(F)F)n3nc(C(=O)NCCCN4CCOCC4)cc3n2)cc1,-10,0.57,20,0.8,57*,-0.72
COC(=O)c1c(NC(=O)c2ccc(C)c(S(=O)(=O)Nc3ccccc3C)c2)sc2c1CCCC2,8,nt,14,0.9,34,nt
COC(=O)c1[nH]c2ccc(Br)cc2c1NC(=O)CN1CCN(C2CCCCC2)CC1,20,nt,10,0.9,101*,nt
O=C1CC(c2ccc(F)cc2)CC2=C1C(c1ccc([N+](=O)[O-])o1)Nc1ccccc1N2 (configuration not stated),nt,-2.4,nt,nt,nt,nt
Cc1cccn2c(=O)c(/C=N/O)c(N3CCOCC3)nc12,-14,-0.27,10,0.9,-6,nt
O=C1CCCC(=O)N1c1ccc(N2CCOCC2)c([N+](=O)[O-])c1,6,0.58,10,0.9,0,0.062
CCC1(C)Cc2ccccc2-c2nc3n(c(=O)c21)CCCCC3 (configuration not stated),23,0.25,27,0.7,-6,0.96
COc1ccc(OC)c(/C=C/C(=O)c2ccc(Cl)cc2)c1,-15,nt,15,0.9,100*,nt
O=C(O)Cc1csc(-c2ccccc2)n1,10,-0.43,-2,1,-9,0.19
Cc1nc2nc(C)c(CCC(=O)N3CCOCC3)c(C)n2n1,51,-0.052,-7,1.1,-3,1.1
COC(=O)c1[nH]c2ccc(Cl)cc2c1NC(=O)Oc1ccccc1,67,0.46,30,0.7,-6,nt
COc1ccc(CCNC(=O)Cn2cnc3scc(-c4ccccc4)c3c2=O)cc1OC,0,-0.082,14,0.9,3,-0.77
O=[N+]([O-])c1nn(-c2ccc3c(c2)OCCO3)n(O)c1=NCc1ccc(F)cc1Cl,1,0.0042,12,0.9,85*,-0.63
CCc1n[n+](CC(=O)c2ccccc2)c(N)s1,8,0.4,5,1,5,-0.12
CCn1c(SCC(=O)Nc2nc(-c3ccc(C)cc3)cs2)nnc1-c1ccccc1,25,-0.55,12,0.9,13,-0.27
O=C(N/N=C1\CCCc2ccccc21)c1ccccc1Cl,-12,-0.33,6,0.9,88*,-0.44
O=C(CN(Cc1ccc(Cl)c(Cl)c1)S(=O)(=O)c1ccccc1)N/N=C\c1ccc2c(c1)OCO2,53,-0.4,20,0.8,88*,0.57
O=c1cnn(-c2ccc(Cl)cc2Cl)c(-c2ccccc2)c1,8,0.73,7,0.9,92*,nt
Cc1[nH]c2ccccc2c1/C=N/Nc1ccccn1,16,0.35,21,0.8,56*,-0.66
CCCCNC(=S)NC(=O)c1ccc(Cl)cc1Cl,27,5.3*,9,0.9,1,nt
O=C(N/N=C/c1ccccn1)c1cc(-c2ccc3ccccc3c2)n[nH]1,-3,-0.96,22,0.8,84*,nt
O=C(NNCC(O)COc1ccccc1)c1ccccc1 (configuration not stated),10,0.2,14,0.9,-3,-0.036
CCOc1ccccc1OCCOCCOc1ccccc1[N+](=O)[O-],8,-1.4,6,0.9,-2,nt
Cc1ccc(S(=O)(=O)N2CCC(C(=O)NNC(=O)c3ccccc3)CC2)cc1,-10,0.15,10,0.9,-2,0.06
SMILES,WT yeast gro inh,KCC2 mod,Diaphorase inh,Diaphorase act,L major viab,ROMK primary
O=[N+]([O-])c1ccc(Cl)c(C2Nc3cccc4cccc(c34)N2)c1,8,-0.15,57*,0.4,4,nt
FC(F)Oc1cccc(NC(=S)N2CCN(c3ccccn3)CC2)c1,6,-0.86,70*,0.3,0,1.2
Cn1cc(CN2CCN(Cc3ccc4c(c3)OCO4)CC2)c(-c2ccccc2F)n1,5,nt,7,0.9,60*,0.008
S=C(NC1CCCCC1)N1CCN(C2CCCCC2)CC1,11,0.0056,-15,1.2,91*,-2.8
Cc1ccc(C(=O)N2N=C3c4ccccc4S(=O)(=O)N3[C@H]2N(C)C)cc1,-4,-0.58,23,0.8,-4,0.32
CCCn1c(CCC(=O)O)nc2cc(S(N)(=O)=O)ccc21,nt,1.7,nt,nt,nt,nt
COc1cc2c3nnc(-c4ccccc4)c-3cn(Cc3ccccc3F)c2cc1OC,14,-1.3,-16,1.2,38,-6.8*
O=C(OC(C(=O)NCC1CCCO1)c1ccc(F)cc1)c1ccco1 (configuration not stated),-9,1.3,2,1,0,0.01
O=C(CN1CCN(c2ccc(F)cc2)CC1)c1ccc2c(c1)OCO2,-4,-3.3,7,0.9,88*,nt
CCOc1ccc(-n2c(=O)c3sccc3n(CC(=O)NCCc3ccc(OC)c(OC)c3)c2=O)cc1,-14,-0.37,-6,1.1,-3,-1.1
CCOC(=O)c1ccc(NC(=O)c2cn(CCC#N)nc2-c2ccc3c(c2)OCCO3)cc1,-17,0.4,6,0.9,68*,-0.053
CCCSC1=N/C(=C\c2ccc([N+](=O)[O-])o2)C(=O)S1,24,-0.74,41,0.6,3,0.025
CCOC(=O)C1(CCCc2ccccc2)CCN(C2CCN(C(C)=O)CC2)CC1,24,0.26,3,1,78*,-0.035
COc1cc(OC)cc(-c2nc3ccccc3c(=O)n2OC(=O)c2ccc(C)c(C)c2)c1,3,-1.3,16,0.8,73*,0.21
CCC(NC(C)C)C(O)c1ccc(O)c(O)c1 (configuration not stated),-1,-1,59*,0.4,7,nt
CC1CC1C(=O)OCC(=O)NC(=O)NC12CC3CC(CC(C3)C1)C2 (configuration not stated),2,-0.41,3,1,5,0.048
CCCN(Cc1ccccc1)C(=S)NC(=O)c1ccccc1[N+](=O)[O-],34,70*,12,0.9,-9,4.5*
CC(C)C1Nc2c(O)cc(Cl)c([N+](=O)[O-])c2C2C=CCC21 (configuration not stated),83*,-3.4,nt,nt,-4,-0.88
Cc1cccnc1Sc1c([N+](=O)[O-])ncn1C,-8,-0.44,1,1,-4,-0.4
C/C=C/c1ccc(OCCCNC2CCCC2)c(OC)c1,nt,-0.25,0,1,100*,nt
c1ccc(N2CCN(c3nnnn3-c3ccccc3)CC2)cc1,18,0.008,-2,1,15,-0.84
COc1ccc2nc(SCCN(C)C)[nH]c2c1,15,0.061,nt,nt,-4,-0.0085
